Source: article PMC9933479 (ACS Omega, 2023)

Assays:
Experiment in all cases: MTT assay, cytotoxicity/growth inhibition
[1] = tested on: A549 (lung carcinoma); type: cell-based, human; conditions: for inhibition at 20 µM / IC50: Homo sapiens; for inhibition at 20 µM: A549, 48 h, read-out: Cytotoxic Activity (% Growth Inhibition), A549, 20 μM concentration, MTT, 48 h; for IC50: A549; for Cytotoxic Activity (% Growth Inhibition): A549, 20 μM concentration, MTT, 48 h, 20 µM
Method in brief: (§1)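 Cells were grown in RPMI (A549, HCT-116, PC-3) or DMEM (MCF-7) with 10% FBS at 37 °C and 5% CO2. Seeding per well was […] and PC-3 8 × 10^4 cells. […] MTT 250 μg/mL, 4 h; DMSO; A570; triplicate; mean ± SE.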

[2] = tested on: PC-3 (prostate carcinoma); type: cell-based; conditions: Homo sapiens; for inhibition at 20 µM: 48 h, read-out: Cytotoxic Activity (% Growth Inhibition)
Method in brief: as §1

[3] = tested on: MCF-7 (breast carcinoma); type: cell-based; conditions: Homo sapiens; for inhibition at 20 µM: MCF7, 48 h, read-out: Cytotoxic Activity (% Growth Inhibition); for IC50: MCF7
Method in brief: as §1

[4] = tested on: HCT-116 (colon carcinoma); type: cell-based; conditions: Homo sapiens; for inhibition at 20 µM: HCT-116, 48 h, read-out: Cytotoxic Activity (% Growth Inhibition); for IC50: HCT-116
Method in brief: as §1

CCCCCCCCCC(=O)OCC1=CCC2[C@](C)(CO)[C@H](O)CC[C@@]2(C)[C@@H]1/C=C/C1=CCOC1=O (stereo partly drawn) [Compound 9x, ((1S,5R,6R,8aR)-6-Hydroxy-5-(hydroxymethyl)-5,8a-dimethyl-1-((E)-2-(2-oxo-2,5-dihydrofuran-3-yl)vinyl)-1,4,4a,5,6,7,8,8a-octahydronaphthalen-2-yl)methyl Decanoate]
inhibition at 20 µM [1]: 23.2 ± 0.74%
inhibition at 20 µM [2]: 24 ± 0.83%
inhibition at 20 µM [3]: 46 ± 0.84%
inhibition at 20 µM [4]: 2.7 ± 0.51%

C[C@]1(CO)C2CC=C(COC(=O)Cc3ccc(F)cc3)[C@@H](/C=C/C3=CCOC3=O)[C@]2(C)CC[C@H]1O (stereo partly drawn) [Compound 9p, ((1S,5R,6R,8aR)-6-Hydroxy-5-(hydroxymethyl)-5,8a-dimethyl-1-((E)-2-(2-oxo-2,5-dihydrofuran-3-yl)vinyl)-1,4,4a,5,6,7,8,8a-octahydronaphthalen-2-yl)methyl 2-(4-Fluorophenyl)acetate]
inhibition at 20 µM [1]: 32.6 ± 0.96%
inhibition at 20 µM [2]: 44 ± 0.89%
inhibition at 20 µM [3]: 12 ± 0.85%
inhibition at 20 µM [4]: 27.6 ± 0.31%

C[C@@]12COC(c3ccccc3)O[C@@H]1CC[C@]1(C)C2CC=C(COC(=O)Cc2ccc(F)cc2)[C@H]1/C=C/C1=CCOC1=O (stereo partly drawn) [Compound 8p, ((4aR,6aR,7S,10bR)-6a,10b-Dimethyl-7-((E)-2-(2-oxo-2,5-dihydrofuran-3-yl)vinyl)-3-phenyl-4a,5,6,6a,7,10,10a,10b-octahydro-1H-naphtho[2,1-d][1,3]dioxin-8-yl)methyl 2-(4-Fluorophenyl)acetate]
IC50 [1]: > 20 µM
inhibition at 20 µM [1]: 17 ± 1.7%
IC50 [2]: 8 µM
inhibition at 20 µM [2]: 77 ± 0.86%
IC50 [3]: > 20 µM
inhibition at 20 µM [3]: 0%
IC50 [4]: > 20 µM
inhibition at 20 µM [4]: 20.6 ± 0.95%

CCCCCCCCCCCC(=O)OCC1=CCC2[C@](C)(CO)[C@H](O)CC[C@@]2(C)[C@@H]1/C=C/C1=CCOC1=O (stereo partly drawn) [Compound 9y, ((1S,5R,6R,8aR)-6-Hydroxy-5-(hydroxymethyl)-5,8a-dimethyl-1-((E)-2-(2-oxo-2,5-dihydrofuran-3-yl)vinyl)-1,4,4a,5,6,7,8,8a-octahydronaphthalen-2-yl)methyl Dodecanoate]
inhibition at 20 µM [1]: 1.6 ± 0.98%
inhibition at 20 µM [2]: 66 ± 0.47%
inhibition at 20 µM [3]: 38 ± 0.18%
inhibition at 20 µM [4]: 4.6 ± 0.44%

C[C@]1(CO)C2CC=C(COC(=O)c3cccc(Cl)c3)[C@@H](/C=C/C3=CCOC3=O)[C@]2(C)CC[C@H]1O (stereo partly drawn) [Compound 9d, ((1S,5R,6R,8aR)-6-Hydroxy-5-(hydroxymethyl)-5,8a-dimethyl-1-((E)-2-(2-oxo-2,5-dihydrofuran-3-yl)vinyl)-1,4,4a,5,6,7,8,8a-octahydronaphthalen-2-yl)methyl 3-Chlorobenzoate]
inhibition at 20 µM [1]: 49.19 ± 0.2%
inhibition at 20 µM [2]: 0%
inhibition at 20 µM [3]: 10.02 ± 0.02%
inhibition at 20 µM [4]: 30.21 ± 0.15%

C[C@]1(CO)C2CC=C(COC(=O)c3cccc(C(F)(F)F)c3)[C@@H](/C=C/C3=CCOC3=O)[C@]2(C)CC[C@H]1O (stereo partly drawn) [Compound 9h, ((1S,5R,6R,8aR)-6-Hydroxy-5-(hydroxymethyl)-5,8a-dimethyl-1-((E)-2-(2-oxo-2,5-dihydrofuran-3-yl)vinyl)-1,4,4a,5,6,7,8,8a-octahydronaphthalen-2-yl)methyl 3-(Trifluoromethyl)benzoate]
inhibition at 20 µM [1]: 28.81 ± 0.03%
inhibition at 20 µM [2]: 29 ± 1.4%
inhibition at 20 µM [3]: 30.4 ± 0.36%
inhibition at 20 µM [4]: 3.31 ± 0.13%

C[C@@]12COC(c3ccccc3)O[C@@H]1CC[C@]1(C)C2CC=C(COC(=O)c2cccc(I)c2)[C@H]1/C=C/C1=CCOC1=O (stereo partly drawn) [Compound 8f, ((4aR,6aR,7S,10bR)-6a,10b-Dimethyl-7-((E)-2-(2-oxo-2,5-dihydrofuran-3-yl)vinyl)-3-phenyl-4a,5,6,6a,7,10,10a,10b-octahydro-1H-naphtho[2,1-d][1,3]dioxin-8-yl)methyl 3-Iodobenzoate]
inhibition at 20 µM [1]: 30.98 ± 0.25%
inhibition at 20 µM [2]: 0%
inhibition at 20 µM [3]: 0%
inhibition at 20 µM [4]: 33.25 ± 0.11%

C[C@]1(CO)C2CC=C(COC(=O)c3cccc(I)c3)[C@@H](/C=C/C3=CCOC3=O)[C@]2(C)CC[C@H]1O (stereo partly drawn) [Compound 9f, ((1S,5R,6R,8aR)-6-Hydroxy-5-(hydroxymethyl)-5,8a-dimethyl-1-((E)-2-(2-oxo-2,5-dihydrofuran-3-yl)vinyl)-1,4,4a,5,6,7,8,8a-octahydronaphthalen-2-yl)methyl 3-Iodobenzoate]
inhibition at 20 µM [1]: 58 ± 0.15%
inhibition at 20 µM [2]: 49 ± 1%
inhibition at 20 µM [3]: 21.75 ± 0.06%
inhibition at 20 µM [4]: 0%

COc1cc(CC(=O)OCC2=CCC3[C@]4(C)COC(c5ccccc5)O[C@@H]4CC[C@@]3(C)[C@@H]2/C=C/C2=CCOC2=O)cc(OC)c1OC (stereo partly drawn) [Compound 8u, ((4aR,6aR,7S,10bR)-6a,10b-Dimethyl-7-((E)-2-(2-oxo-2,5-dihydrofuran-3-yl)vinyl)-3-phenyl-4a,5,6,6a,7,10,10a,10b-octahydro-1H-naphtho[2,1-d][1,3]dioxin-8-yl)methyl 2-(3,4,5-Trimethoxyphenyl)acetate]
potency relative to andrographolide (times / fold more potent) ([1]; A549, ratio of IC50 values): about 4
IC50 [1]: 5.4 µM
inhibition at 20 µM [1]: 72 ± 0.54%
IC50 [2]: 9 µM
inhibition at 20 µM [2]: 70.9 ± 0.41%
IC50 [3]: > 20 µM
inhibition at 20 µM [3]: 43 ± 0.28%
IC50 [4]: > 20 µM
inhibition at 20 µM [4]: 10.9 ± 0.99%

COc1ccc(C(=O)OCC2=CCC3[C@]4(C)COC(c5ccccc5)O[C@@H]4CC[C@@]3(C)[C@@H]2/C=C/C2=CCOC2=O)cc1Cl (stereo partly drawn) [Compound 8l, ((4aR,6aR,7S,10bR)-6a,10b-Dimethyl-7-((E)-2-(2-oxo-2,5-dihydrofuran-3-yl)vinyl)-3-phenyl-4a,5,6,6a,7,10,10a,10b-octahydro-1H-naphtho[2,1-d][1,3]dioxin-8-yl)methyl 3-Chloro-4-methoxybenzoate]
Cytotoxic Activity (% Growth Inhibition) [1]: 61.6 ± 0.83%
inhibition at 20 µM [1]: < 60%
inhibition at 20 µM [2]: 62 ± 0.97%
inhibition at 20 µM [3]: 51 ± 0.5%
inhibition at 20 µM [4]: 36.2 ± 0.8%

C[C@]1(CO)C2CC=C(COC(=O)Cc3ccc(I)cc3)[C@@H](/C=C/C3=CCOC3=O)[C@]2(C)CC[C@H]1O (stereo partly drawn) [Compound 9r, ((1S,5R,6R,8aR)-6-Hydroxy-5-(hydroxymethyl)-5,8a-dimethyl-1-((E)-2-(2-oxo-2,5-dihydrofuran-3-yl)vinyl)-1,4,4a,5,6,7,8,8a-octahydronaphthalen-2-yl)methyl 2-(4-Iodophenyl)acetate]
inhibition at 20 µM [1]: 2.4 ± 0.19%
inhibition at 20 µM [2]: 10.6 ± 0.22%
inhibition at 20 µM [3]: 12 ± 0.96%
inhibition at 20 µM [4]: 27.2 ± 0.48%

Cc1ccc(CC(=O)OCC2=CCC3[C@](C)(CO)[C@H](O)CC[C@@]3(C)[C@@H]2/C=C/C2=CCOC2=O)cc1 (stereo partly drawn) [Compound 9t, ((1S,5R,6R,8aR)-6-Hydroxy-5-(hydroxymethyl)-5,8a-dimethyl-1-((E)-2-(2-oxo-2,5-dihydrofuran-3-yl)vinyl)-1,4,4a,5,6,7,8,8a-octahydronaphthalen-2-yl)methyl 2-(p-Tolyl)acetate]
inhibition at 20 µM [1]: 49.7 ± 0.92%
inhibition at 20 µM [2]: 52 ± 0.85%
inhibition at 20 µM [3]: 5.2 ± 0.5%
inhibition at 20 µM [4]: 13.9 ± 0.64%

C[C@]1(CO)C2CC=C(COC(=O)Cc3ccc(Cl)cc3)[C@@H](/C=C/C3=CCOC3=O)[C@]2(C)CC[C@H]1O (stereo partly drawn) [Compound 9q, ((1S,5R,6R,8aR)-6-Hydroxy-5-(hydroxymethyl)-5,8a-dimethyl-1-((E)-2-(2-oxo-2,5-dihydrofuran-3-yl)vinyl)-1,4,4a,5,6,7,8,8a-octahydronaphthalen-2-yl)methyl 2-(4-Chlorophenyl)acetate]
inhibition at 20 µM [1]: 47.2 ± 0.85%
inhibition at 20 µM [2]: 38 ± 0.96%
inhibition at 20 µM [3]: 28 ± 0.87%
inhibition at 20 µM [4]: 19.3 ± 0.97%

C[C@]1(CO)C2CC=C(COC(=O)c3cccc(F)c3)[C@@H](/C=C/C3=CCOC3=O)[C@]2(C)CC[C@H]1O (stereo partly drawn) [Compound 9c, ((1S,5R,6R,8aR)-6-Hydroxy-5-(hydroxymethyl)-5,8a-dimethyl-1-((E)-2-(2-oxo-2,5-dihydrofuran-3-yl)vinyl)-1,4,4a,5,6,7,8,8a-octahydronaphthalen-2-yl)methyl 3-Fluorobenzoate]
inhibition at 20 µM [1]: 42.92 ± 0.27%
inhibition at 20 µM [2]: 0%
inhibition at 20 µM [3]: 1.54 ± 0.03%
inhibition at 20 µM [4]: 14.8 ± 0.17%

C[C@]1(CO)C2CC=C(COC(=O)Cc3ccc(Cl)c(Cl)c3)[C@@H](/C=C/C3=CCOC3=O)[C@]2(C)CC[C@H]1O (stereo partly drawn) [Compound 9v, ((1S,5R,6R,8aR)-6-Hydroxy-5-(hydroxymethyl)-5,8a-dimethyl-1-((E)-2-(2-oxo-2,5-dihydrofuran-3-yl)vinyl)-1,4,4a,5,6,7,8,8a-octahydronaphthalen-2-yl)methyl 2-(3,4-Dichlorophenyl)acetate]
Cytotoxic Activity (% Growth Inhibition) [1]: 72.7 ± 0.54%
IC50 [1]: 7.5 µM
inhibition at 20 µM [1]: 72%
IC50 [2]: > 20 µM
inhibition at 20 µM [2]: 26.5 ± 0.54%
IC50 [3]: > 20 µM
inhibition at 20 µM [3]: 29 ± 0.78%
IC50 [4]: > 20 µM
inhibition at 20 µM [4]: 5.7 ± 6.1%

C[C@]1(CO)C2CC=C(COC(=O)c3ccoc3)[C@@H](/C=C/C3=CCOC3=O)[C@]2(C)CC[C@H]1O (stereo partly drawn) [Compound 9g, ((1S,5R,6R,8aR)-6-Hydroxy-5-(hydroxymethyl)-5,8a-dimethyl-1-((E)-2-(2-oxo-2,5-dihydrofuran-3-yl)vinyl)-1,4,4a,5,6,7,8,8a-octahydronaphthalen-2-yl)methyl Furan-3-carboxylate]
inhibition at 20 µM [1]: 63.58 ± 0.08%
inhibition at 20 µM [2]: 11 ± 0.22%
inhibition at 20 µM [3]: 0%
inhibition at 20 µM [4]: 11.28 ± 0.1%
